According to ChEMBL document CHEMBL1141286, “Benzochromenones from the marine crinoid Comantheria rotula inhibit hypoxia-inducible factor-1 (HIF-1) in cell-based reporter assays and differentially suppress the growth of certain tumor cell lines” (J Nat Prod, 2007):
Active and inactive are the calls of the source. No cut-off for these calls is given here.

How the values were obtained:
SNB-75 = assay: Growth inhibition of human SNB75 cells; assay type: functional
SF-295 = assay: Growth inhibition of human SF295 cells; assay type: functional
SN12C = assay: Growth inhibition of human SN12C cells; assay type: functional
NCI-H522 = assay: Growth inhibition of human NCI-H522 cells; assay type: functional
RXF 393 = assay: Growth inhibition of human RXF393 cells; assay type: functional
ACHN = assay: Growth inhibition of human ACHN cells; assay type: functional
[1] = Growth inhibition of human OVACAR3 cells; assay type: functional
TK-10 = assay: Growth inhibition of human TK10 cells; assay type: functional
SK-MEL-5 = assay: Growth inhibition of human SK-MEL5 cells; assay type: functional
CAKI-1 = assay: Growth inhibition of human CAKI1 cells; assay type: functional
SF-539 = assay: Growth inhibition of human SF539 cells; assay type: functional
M14 = assay: Growth inhibition of human M14 cells; assay type: functional
HT-29 = assay: Growth inhibition of human HT29 cells; assay type: functional
T47D [2] = assay: Inhibition of 1,10-phenanthroline-induced VEGF protein secretion in human T47D cells at 10 uM after 16 hrs by ELISA; assay type: functional, cell-based
Summary of the method: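 T47D cells stimulated with 1,10-phenanthroline, compound at 10 μM; secreted VEGF in conditioned media by ELISA, normalized to cell-lysate protein.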

NCI/ADR-RES = assay: Growth inhibition of human NCI/ADR-RES cells; assay type: functional
K562 = assay: Growth inhibition of human K562 cells; assay type: functional
IGROV-1 = assay: Growth inhibition of human IGROV1 cells; assay type: functional
UO-31 = assay: Growth inhibition of human UO31 cells; assay type: functional
HCT-15 = assay: Growth inhibition of human HCT15 cells; assay type: functional
Malme-3M = assay: Growth inhibition of human MALME-3M cells; assay type: functional
COLO 205 = assay: Growth inhibition of human COLO205 cells; assay type: functional
[3] = Inhibition of HIF1 activation in PC3 cells by TK-luciferase assay; assay type: cell-based; conditions: Homo sapiens, PC-3
Summary of the method: (§1)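 HIF-1 reporter (pHRE-TK-Luc) assays in transfected PC-3 or T47D cells; HIF-1 induced by hypoxia or by the hypoxia mimetic 1,10-phenanthroline (10 μM); compounds at half-log concentrations; luciferase activity measured; IC50 from experiments in triplicate.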

NCI-H322M = assay: Growth inhibition of human NCI-H322M cells; assay type: functional
HCC 2998 = assay: Growth inhibition of human HCC2998 cells; assay type: functional
NCI-H226 = assay: Growth inhibition of human NCI-H226 cells; assay type: functional
NCI-H23 = assay: Growth inhibition of human NCI-H23 cells; assay type: functional
CCRF-CEM = assay: Growth inhibition of human CCRF-CEM cells; assay type: functional
DU-145 = assay: Growth inhibition of human DU145 cells; assay type: functional
SF-268 = assay: Growth inhibition of human SF268 cells; assay type: functional
[4] = Inhibition of 1,10-phenanthroline-induced HIF1 activation in PC3 cells by TK-luciferase assay; assay type: cell-based; conditions: Homo sapiens, PC-3; summary of the method: as §1
SNB-19 = assay: Growth inhibition of human SNB19 cells; assay type: functional
OVCAR-4 = assay: Growth inhibition of human OVACAR4 cells; assay type: functional
LOX IMVI = assay: Growth inhibition of human LOXIMVI cells; assay type: functional
UACC-257 = assay: Growth inhibition of human UACC257 cells; assay type: functional
MCF7 = assay: Growth inhibition of human MCF7 cells; assay type: functional
SK-MEL-2 = assay: Growth inhibition of human SK-MEL2 cells; assay type: functional
OVCAR-8 = assay: Growth inhibition of human OVACAR8 cells; assay type: functional
NCI-H460 = assay: Growth inhibition of human NCI-H460 cells; assay type: functional
786-0 = assay: Growth inhibition of human 786-0 cells; assay type: functional
T47D [5] = assay: Growth inhibition of human T47D cells; assay type: functional
[6] = target: Hypoxia inducible factors; HIF-1-alpha, HIF-2-alpha (Homo sapiens, UniProt Q16665+Q99814); assay: Inhibition of HIF1 activation in human T47D cells by TK-luciferase assay; assay type: cell-based; summary of the method: as §1
[7] = read-out: Log LC50 (the source's name) (converted)

COc1cc(O)cc2cc3oc(C)cc(=O)c3c(O)c12
GI50 (SNB-75): 46.8 µM
LC50 (SNB-75): > 100 µM
TGI (SNB-75; read-out: Log TGI (converted)): > 100 µM
GI50 (SF-295): 30.2 µM
LC50 (SF-295): > 100 µM
TGI (SF-295; read-out: Log TGI (converted)): > 100 µM
GI50 (SN12C): 32.4 µM
LC50 (SN12C): > 100 µM
TGI (SN12C; read-out: Log TGI (converted)): > 100 µM
GI50 (NCI-H522): 2.19 µM
CC50 (NCI-H522; [7]): 93.3 µM
TGI (NCI-H522; read-out: Log TGI (converted)): 22.9 µM
GI50 (RXF 393): 20.4 µM
LC50 (RXF 393): > 100 µM
TGI (RXF 393; read-out: Log TGI (converted)): 53.7 µM
GI50 (ACHN): 17 µM
CC50 (ACHN; [7]): > 100 µM
TGI (ACHN; read-out: Log TGI (converted)): > 100 µM
GI50 [1]: > 100 µM
CC50 [1, 7]: 22.4 µM
TGI ([1]; read-out: Log TGI (converted)): 91.2 µM
GI50 (TK-10): 20.4 µM
LC50 (TK-10): > 100 µM
TGI (TK-10; read-out: Log TGI (converted)): 61.7 µM
GI50 (SK-MEL-5): 0.457 µM
LC50 (SK-MEL-5): 34.7 µM
TGI (SK-MEL-5; read-out: Log TGI (converted)): 12 µM
GI50 (CAKI-1): 42.7 µM
LC50 (CAKI-1): > 100 µM
TGI (CAKI-1; read-out: Log TGI (converted)): > 100 µM
GI50 (SF-539): 27.5 µM
LC50 (SF-539): > 100 µM
TGI (SF-539; read-out: Log TGI (converted)): 87.1 µM
GI50 (M14): 20 µM
LC50 (50% lethal concentration) (M14): > 100 µM
TGI (M14; read-out: Log TGI (converted)): 45.7 µM
GI50 (HT-29): 29.5 µM
CC50 (HT-29; [7]): > 100 µM
TGI (HT-29; read-out: Log TGI (converted)): > 100 µM
Activity (T47D [2]): inactive
GI50 (NCI/ADR-RES): 22.4 µM
LC50 (concentration killing 50% of cells) (NCI/ADR-RES): > 100 µM
TGI (NCI/ADR-RES; read-out: Log TGI (converted)): > 100 µM
GI50 (K562): 14.8 µM
CC50 (K562; [7]): > 100 µM
TGI (K562; read-out: Log TGI (converted)): 49 µM
GI50 (IGROV-1): 0.437 µM
CC50 (IGROV-1; [7]): > 100 µM
TGI (IGROV-1; read-out: Log TGI (converted)): 23.4 µM
GI50 (UO-31): 5.13 µM
LC50 (UO-31): > 100 µM
TGI (UO-31; read-out: Log TGI (converted)): 37.2 µM
GI50 (HCT-15): 23.4 µM
CC50 (HCT-15; [7]): > 100 µM
TGI (HCT-15; read-out: Log TGI (converted)): 70.8 µM
GI50 (Malme-3M): 35.5 µM
CC50 (Malme-3M; [7]): > 100 µM
TGI (Malme-3M; read-out: Log TGI (converted)): 95.5 µM
GI50 (COLO 205): 20.4 µM
CC50 (COLO 205; [7]): > 100 µM
TGI (COLO 205; read-out: Log TGI (converted)): 55 µM
IC50 [3]: 3.3 µM
GI50 (NCI-H322M): 26.9 µM
CC50 (NCI-H322M; [7]): > 100 µM
TGI (NCI-H322M; read-out: Log TGI (converted)): 95.5 µM
GI50 (HCC 2998): 24.5 µM
CC50 (HCC 2998; [7]): > 100 µM
TGI (HCC 2998; read-out: Log TGI (converted)): 64.6 µM
GI50 (NCI-H226): 22.4 µM
CC50 (NCI-H226; [7]): > 100 µM
TGI (NCI-H226; read-out: Log TGI (converted)): > 100 µM
GI50 (NCI-H23): 24.5 µM
CC50 (NCI-H23; [7]): > 100 µM
TGI (NCI-H23; read-out: Log TGI (converted)): 83.2 µM
GI50 (CCRF-CEM): 30.2 µM
LC50 (CCRF-CEM): > 100 µM
TGI (CCRF-CEM; read-out: Log TGI (converted)): 100 µM
GI50 (DU-145): 21.9 µM
CC50 (DU-145; [7]): > 100 µM
TGI (DU-145; read-out: Log TGI (converted)): 70.8 µM
GI50 (SF-268): 30.2 µM
LC50 (SF-268): > 100 µM
TGI (SF-268; read-out: Log TGI (converted)): > 100 µM
IC50 [4]: 2.5 µM
GI50 (SNB-19): 32.4 µM
LC50 (SNB-19): > 100 µM
TGI (SNB-19; read-out: Log TGI (converted)): > 100 µM
GI50 (OVCAR-4): 45.7 µM
LC50 (OVCAR-4): > 100 µM
TGI (OVCAR-4; read-out: Log TGI (converted)): > 100 µM
GI50 (LOX IMVI): 18.2 µM
LC50 (LOX IMVI): > 100 µM
TGI (LOX IMVI; read-out: Log TGI (converted)): 52.5 µM
GI50 (UACC-257): 45.7 µM
LC50 (UACC-257): > 100 µM
TGI (UACC-257; read-out: Log TGI (converted)): > 100 µM
GI50 (MCF7): 31.6 µM
LC50 (MCF7): > 100 µM
TGI (MCF7; read-out: Log TGI (converted)): > 100 µM
GI50 (SK-MEL-2): 4.9 µM
LC50 (SK-MEL-2): > 100 µM
TGI (SK-MEL-2; read-out: Log TGI (converted)): 35.5 µM
GI50 (OVCAR-8): 27.5 µM
LC50 (OVCAR-8): > 100 µM
TGI (OVCAR-8; read-out: Log TGI (converted)): > 100 µM
GI50 (NCI-H460): 19.1 µM
CC50 (NCI-H460; [7]): > 100 µM
TGI (NCI-H460; read-out: Log TGI (converted)): 50.1 µM
GI50 (786-0): 20 µM
LC50 (786-0): > 100 µM
TGI (786-0; read-out: Log TGI (converted)): 50.1 µM
GI50 (T47D [5]): 17.8 µM
LC50 (T47D [5]): > 100 µM
TGI (T47D [5]; read-out: Log TGI (converted)): > 100 µM
IC50 [6]: 3.4 µM
